Reference: ChEMBL document CHEMBL6092129, “Inhibiting SARS-CoV-2 viral entry by targeting spike:ACE2 interaction with O-modified quercetin derivatives” (RSC Med Chem, 2024)
Activity calls are given as the source filed them. The rule behind the calls is not given here.

What was measured:
H9c2 [1] = test: Cardiotoxicity against rat H9c2 cells at 30.22 ppm incubated for 30 mins by LDH release based CytoTox 96 assay relative to control; assay type: toxicity, cell-based; conditions: h9c2, 0.5 h
[2] = Hepatotoxicity against human HepG2 cells at 30.22 ppm incubated for 30 mins by LDH release based CytoTox 96 assay relative to control; assay type: toxicity, cell-based; conditions: hepg2, 0.5 h
[3] = target: T1, Spike glycoprotein/Angiotensin-converting enzyme 2 (Severe acute respiratory syndrome coronavirus 2) (UniProt Q9BYF1+P0DTC2); test: Inhibition of SARS CoV-2 S1 RBD/biotinylated ACE2 (unknown origin) protein-protein interaction at 100 uM preincubated with S1 protein for 60 mins followed by addition of ACE2 protein measured after 60 mins by ELISA; assay type: protein assay; conditions: time 120.0 min
Procedure, shortened: (§1)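 SARS-CoV-2 S1 RBD coated at 2 µg/mL (60 min, 37 °C), then blocked with 1% BSA in PBS pH 7.2–7.4 (30 min, 37 °C). Compound (0.8, 4.0, 20.0 or 100.0 µM) incubated 60 min at 37 °C with 0.05% DMSO–PBS vehicle control. Biotin-ACE2 solution (0.5 µg/mL) added for 60 min, then ExtrAvidin-peroxidase (40 min) and OPD (10 min, RT, dark), read at 450 nm. Three trials; IC50 from four-parameter fit (bottom 0, Hill slope 1).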

HK-2 [4] = test: Nephrotoxicity against human HK-2 cells at 30.22 ppm incubated for 30 mins by LDH release based CytoTox 96 assay relative to control; assay type: toxicity, cell-based; conditions: hk-2, 0.5 h
[5] = target: T1, Spike glycoprotein/Angiotensin-converting enzyme 2 (Severe acute respiratory syndrome coronavirus 2); test: Inhibition of SARS CoV-2 S1 RBD/biotinylated ACE2 (unknown origin) protein-protein interaction at 100 uM preincubated with S1 protein for 60 mins followed by addition of ACE2 protein measured after 60 mins by ELISA relative to control; assay type: protein assay; conditions: time 120.0 min; procedure, shortened: as §1
[6] = target: Spike glycoprotein/Angiotensin-converting enzyme 2 (Severe acute respiratory syndrome coronavirus 2, UniProt P0DTC2+Q9BYF1); test: (§2) Inhibition of SARS CoV-2 S1 RBD/biotinylated ACE2 (unknown origin) protein-protein interaction preincubated with S1 protein for 60 mins followed by addition of ACE2 protein measured after 60 mins by ELISA; assay type: protein assay; procedure, shortened: as §1
Sequence of Spike glycoprotein/Angiotensin-converting enzyme 2 (Q9BYF1 whole entry, looked up, other chains not shown): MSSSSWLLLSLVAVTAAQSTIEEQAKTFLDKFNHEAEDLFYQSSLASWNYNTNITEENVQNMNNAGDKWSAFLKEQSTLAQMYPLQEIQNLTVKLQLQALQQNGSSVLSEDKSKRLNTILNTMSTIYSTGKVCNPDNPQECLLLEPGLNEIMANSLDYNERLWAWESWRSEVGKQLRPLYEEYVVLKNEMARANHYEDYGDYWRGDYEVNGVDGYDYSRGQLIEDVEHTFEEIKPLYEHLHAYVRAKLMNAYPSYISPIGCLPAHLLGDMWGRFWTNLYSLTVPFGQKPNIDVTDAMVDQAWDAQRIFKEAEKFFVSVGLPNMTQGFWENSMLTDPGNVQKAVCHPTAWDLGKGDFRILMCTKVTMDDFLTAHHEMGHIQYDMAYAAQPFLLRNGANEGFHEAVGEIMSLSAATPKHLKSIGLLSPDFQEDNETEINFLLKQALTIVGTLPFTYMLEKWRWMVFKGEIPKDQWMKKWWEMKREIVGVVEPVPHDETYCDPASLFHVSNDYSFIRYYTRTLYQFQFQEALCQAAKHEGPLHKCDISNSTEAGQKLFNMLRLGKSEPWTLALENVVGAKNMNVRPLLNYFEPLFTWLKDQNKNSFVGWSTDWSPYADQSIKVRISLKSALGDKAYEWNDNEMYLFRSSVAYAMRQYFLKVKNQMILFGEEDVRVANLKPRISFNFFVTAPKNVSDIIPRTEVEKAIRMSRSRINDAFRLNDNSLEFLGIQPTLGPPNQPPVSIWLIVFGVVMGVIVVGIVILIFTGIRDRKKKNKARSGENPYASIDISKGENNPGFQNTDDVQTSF

[7] = target: T1, Spike glycoprotein/Angiotensin-converting enzyme 2 (Severe acute respiratory syndrome coronavirus 2); test: as §2; assay type: protein assay; conditions: time 120.0 min; procedure, shortened: as §1
[8] = Hepatotoxicity against human HepG2 cells at 12.09 ppm incubated for 30 mins by LDH release based CytoTox 96 assay relative to control; assay type: toxicity, cell-based; conditions: hepg2, 0.5 h
HK-2 [9] = test: Nephrotoxicity against human HK-2 cells at 12.09 ppm incubated for 30 mins by LDH release based CytoTox 96 assay relative to control; assay type: toxicity, cell-based; conditions: hk-2, 0.5 h
H9c2 [10] = test: Cardiotoxicity against rat H9c2 cells at 12.09 ppm incubated for 30 mins by LDH release based CytoTox 96 assay relative to control; assay type: toxicity, cell-based; conditions: h9c2, 0.5 h
[11] = Hepatotoxicity against human HepG2 cells at 1.54 ppm incubated for 30 mins by LDH release based CytoTox 96 assay relative to control; assay type: toxicity, cell-based; conditions: hepg2, 0.5 h
H9c2 [12] = test: Cardiotoxicity against rat H9c2 cells at 1.54 ppm incubated for 30 mins by LDH release based CytoTox 96 assay relative to control; assay type: toxicity, cell-based; conditions: h9c2, 0.5 h
HK-2 [13] = test: Nephrotoxicity against human HK-2 cells at 1.54 ppm incubated for 30 mins by LDH release based CytoTox 96 assay relative to control; assay type: toxicity, cell-based; conditions: hk-2, 0.5 h
[14] = target: T1, Spike glycoprotein/Angiotensin-converting enzyme 2 (Severe acute respiratory syndrome coronavirus 2); test: Inhibition of SARS CoV-2 S1 RBD/biotinylated ACE2 (unknown origin) protein-protein interaction at 0.8 uM preincubated with S1 protein for 60 mins followed by addition of ACE2 protein measured after 60 mins by ELISA relative to control; assay type: protein assay; conditions: time 120.0 min; procedure, shortened: as §1
H9c2 [15] = test: Cardiotoxicity against rat H9c2 cells at 2.07 ppm incubated for 30 mins by LDH release based CytoTox 96 assay relative to control; assay type: toxicity, cell-based; conditions: h9c2, 0.5 h
[16] = Hepatotoxicity against human HepG2 cells at 2.07 ppm incubated for 30 mins by LDH release based CytoTox 96 assay relative to control; assay type: toxicity, cell-based; conditions: hepg2, 0.5 h
HK-2 [17] = test: Nephrotoxicity against human HK-2 cells at 2.07 ppm incubated for 30 mins by LDH release based CytoTox 96 assay relative to control; assay type: toxicity, cell-based; conditions: hk-2, 0.5 h
H9c2 [18] = test: Cardiotoxicity against rat H9c2 cells at 4.71 ppm incubated for 30 mins by LDH release based CytoTox 96 assay relative to control; assay type: toxicity, cell-based; conditions: h9c2, 0.5 h
[19] = Hepatotoxicity against human HepG2 cells at 4.71 ppm incubated for 30 mins by LDH release based CytoTox 96 assay relative to control; assay type: toxicity, cell-based; conditions: hepg2, 0.5 h
HK-2 [20] = test: Nephrotoxicity against human HK-2 cells at 4.71 ppm incubated for 30 mins by LDH release based CytoTox 96 assay relative to control; assay type: toxicity, cell-based; conditions: hk-2, 0.5 h
[21] = Hepatotoxicity against human HepG2 cells at 1.03 ppm incubated for 30 mins by LDH release based CytoTox 96 assay relative to control; assay type: toxicity, cell-based; conditions: hepg2, 0.5 h
HK-2 [22] = test: Nephrotoxicity against human HK-2 cells at 1.03 ppm incubated for 30 mins by LDH release based CytoTox 96 assay relative to control; assay type: toxicity, cell-based; conditions: hk-2, 0.5 h
H9c2 [23] = test: Cardiotoxicity against rat H9c2 cells at 1.03 ppm incubated for 30 mins by LDH release based CytoTox 96 assay relative to control; assay type: toxicity, cell-based; conditions: h9c2, 0.5 h

O=c1c(O)c(-c2ccc(O)c(O)c2)oc2cc(O)cc(O)c12 [QUERCETIN]
Activity (H9c2 [1]): 12.93%
Activity [2]: 1.74%
inhibition [3]: inactive
Activity (HK-2 [4]): 1.56%

O=C(Oc1cc(O)c2c(=O)c(OC(=O)c3ccccc3)c(-c3ccc(OC(=O)c4ccccc4)c(OC(=O)c4ccccc4)c3)oc2c1)c1ccccc1
inhibition [5]: < 50%

O=c1c(OCc2ccccc2)c(-c2ccc(OCc3ccccc3)c(OCc3ccccc3)c2)oc2cc(OCc3ccccc3)cc(O)c12
inhibition [5]: < 50%

CCCOc1cc(O)c2c(=O)c(OCCC)c(-c3ccc(OCCC)c(OCCC)c3)oc2c1
IC50 [6]: 25.7 µM
inhibition [7]: Dose-dependent-effect
Activity [8]: 0.39%
Activity (HK-2 [9]): 1.71%
Activity (H9c2 [10]): 1.05%

CCC(=O)Oc1cc(O)c2c(=O)c(OC(=O)CC)c(-c3ccc(OC(=O)CC)c(O)c3)oc2c1
IC50 [6]: 3.28 µM
inhibition [7]: Dose-dependent-effect
Activity [11]: 0.21%
Activity (H9c2 [12]): 1.95%
Activity (HK-2 [13]): 0.26%

CCC(=O)Oc1cc(O)c2c(=O)c(OC(=O)CC)c(-c3ccc(OC(=O)CC)c(OC(=O)CC)c3)oc2c1
inhibition [14]: > 50%

CC(=O)Oc1cc(O)c2c(=O)c(OC(C)=O)c(-c3ccc(OC(C)=O)c(O)c3)oc2c1
inhibition [14]: > 50%

CCOc1cc(O)c2c(=O)c(OCC)c(-c3ccc(OCC)c(OCC)c3)oc2c1
IC50 [6]: 5 µM
inhibition [7]: Dose-dependent-effect
Activity (H9c2 [15]): 0.11%
Activity [16]: 1.47%
Activity (HK-2 [17]): 5.5%

O=c1c(OCc2ccc(F)cc2)c(-c2ccc(OCc3ccc(F)cc3)c(O)c2)oc2cc(OCc3ccc(F)cc3)cc(O)c12
IC50 [6]: 7.52 µM
inhibition [7]: Dose-dependent-effect
Activity (H9c2 [18]): 1.21%
Activity [19]: 0.4%
Activity (HK-2 [20]): 1.29%

O=c1c(OCc2ccc(F)cc2)c(-c2ccc(OCc3ccc(F)cc3)c(OCc3ccc(F)cc3)c2)oc2cc(OCc3ccc(F)cc3)cc(O)c12
inhibition [5]: < 50%

CCOc1cc(O)c2c(=O)c(OCC)c(-c3ccc(OCC)c(O)c3)oc2c1
inhibition [14]: > 50%

CC(=O)Oc1cc(O)c2c(=O)c(OC(C)=O)c(-c3ccc(OC(C)=O)c(OC(C)=O)c3)oc2c1
inhibition [14]: > 50%

O=C(Oc1cc(O)c2c(=O)c(OC(=O)c3ccccc3)c(-c3ccc(OC(=O)c4ccccc4)c(O)c3)oc2c1)c1ccccc1
inhibition [14]: > 50%

C=CCOc1cc(O)c2c(=O)c(OCC=C)c(-c3ccc(OCC=C)c(OCC=C)c3)oc2c1
IC50 [6]: 2.22 µM
inhibition [7]: Dose-dependent-effect
Activity [21]: 0%
Activity (HK-2 [22]): 0.04%
Activity (H9c2 [23]): 1.83%

O=C1OC2(c3ccccc31)c1cc(I)c(O)c(I)c1Oc1c2cc(I)c(O)c1I [ERYTHROSINE]
IC50 [6]: 6.16 µM
inhibition [7]: Dose-dependent-effect

O=c1c(OCc2ccccc2)c(-c2ccc(OCc3ccccc3)c(O)c2)oc2cc(OCc3ccccc3)cc(O)c12
inhibition [14]: > 50%

C=CCOc1cc(O)c2c(=O)c(OCC=C)c(-c3ccc(OCC=C)c(O)c3)oc2c1
inhibition [14]: > 50%

CCCOc1cc(O)c2c(=O)c(OCCC)c(-c3ccc(OCCC)c(O)c3)oc2c1
inhibition [14]: > 50%
